These results are taken from ChEMBL document CHEMBL1142739, “Development of spin-labeled probes for adenosine receptors” (J Med Chem, 2005).

Test [1] has as its target T1, Adenosine receptor A2b (Homo sapiens, UniProt P29275).
T1 sequence (P29275 whole entry): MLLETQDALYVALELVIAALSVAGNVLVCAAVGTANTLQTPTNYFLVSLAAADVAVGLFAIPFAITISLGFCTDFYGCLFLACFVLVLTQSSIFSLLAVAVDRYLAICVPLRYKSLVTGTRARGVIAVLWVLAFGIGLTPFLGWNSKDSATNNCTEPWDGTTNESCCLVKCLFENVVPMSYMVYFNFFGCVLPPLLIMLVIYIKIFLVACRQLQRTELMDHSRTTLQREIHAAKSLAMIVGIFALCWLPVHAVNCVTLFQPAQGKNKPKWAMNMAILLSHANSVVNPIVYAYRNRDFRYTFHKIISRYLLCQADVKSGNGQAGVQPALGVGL
The test is described as follows: Inhibition of [3H]ZM-241380 binding to adenosine A2b receptor.

Test [2] addresses T2, Adenosine receptor A2a (Rattus norvegicus, UniProt P30543). In words: Inhibition of [3H]MSX-2 binding to adenosine A2a receptor.
Test [3] addresses T3, Adenosine receptor A1 (Rattus norvegicus, UniProt P25099).
T3 sequence (P25099 whole entry): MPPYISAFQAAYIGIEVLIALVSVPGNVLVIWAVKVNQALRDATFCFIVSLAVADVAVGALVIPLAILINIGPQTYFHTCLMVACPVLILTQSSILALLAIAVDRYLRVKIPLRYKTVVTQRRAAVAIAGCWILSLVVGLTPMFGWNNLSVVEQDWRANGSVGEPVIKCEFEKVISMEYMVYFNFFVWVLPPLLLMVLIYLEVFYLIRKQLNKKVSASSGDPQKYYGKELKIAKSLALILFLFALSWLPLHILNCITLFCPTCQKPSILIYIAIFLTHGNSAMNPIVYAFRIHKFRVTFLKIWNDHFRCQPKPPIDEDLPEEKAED
The test is described as follows: Inhibition of [3H]CCPA binding to adenosine A1 receptor. The procedure, abridged: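 Radioligand competition assay; rat brain cortical membranes as the receptor source.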

In another test the target is T4, Adenosine receptor A3 (Homo sapiens, UniProt P0DMS8).
T4 sequence (P0DMS8 whole entry): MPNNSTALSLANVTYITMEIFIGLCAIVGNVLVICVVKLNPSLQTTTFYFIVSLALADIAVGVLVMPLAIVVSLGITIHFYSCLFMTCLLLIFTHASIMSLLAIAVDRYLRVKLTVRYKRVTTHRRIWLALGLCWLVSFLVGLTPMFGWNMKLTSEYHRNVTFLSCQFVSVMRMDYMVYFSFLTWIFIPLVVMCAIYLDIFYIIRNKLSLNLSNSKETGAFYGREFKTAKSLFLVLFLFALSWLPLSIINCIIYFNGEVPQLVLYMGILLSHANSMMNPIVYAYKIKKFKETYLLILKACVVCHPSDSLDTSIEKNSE
The test is described as follows: Inhibition of [3H]PSB-11 binding to adenosine A3 receptor.

In test [4] the target is T1, Adenosine receptor A2b. In words: Inhibition of [3H]PSB-298 binding to adenosine A2b receptor.
The target in test [5] is T2, Adenosine receptor A2a. The test is described as follows: Inhibition of [3H]NECA binding to adenosine A2a receptor. In a few lines:
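Competition binding on rat brain striatal membranes as the A2A source. Where no Ki was reached, percent inhibition of radioligand binding was reported at 1 or 10 µM test compound.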

Test [6] concerns the target T3, Adenosine receptor A1. The test is described as follows: Inhibition of [3H]R-PIA binding to adenosine A1 receptor. In a few lines: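 Competition binding on rat brain cortical membranes as the A1 source. Where no Ki was reached, percent inhibition of radioligand binding was reported at 1 or 10 µM test compound.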
Test [7] concerns the target T5, Adenosine receptor A3 (Homo sapiens) (UniProt P0DMS8).
T5 sequence (whole entry): T4 sequence (P0DMS8 whole entry)
In words: Percent inhibition of [3H]PSB-11 binding to adenosine A3 receptor at 10 uM. The procedure, abridged:
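Radioligand competition assay; membranes from HEK cells stably expressing the human receptor. Percent inhibition of radioligand binding is reported at the stated test concentration.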

For test [8], the target named is T6, Adenosine receptor A2b (Homo sapiens) (UniProt P29275).
T6 sequence (whole entry): T1 sequence (P29275 whole entry)
The test is described as follows: Percent inhibition of [3H]PSB-298 binding to adenosine A2b receptor at 10 uM. The procedure, abridged:
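Radioligand competition assay; membranes from CHO cells stably expressing the human receptor. Percent inhibition of radioligand binding is reported at the stated test concentration.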

T2 sequence (P30543 whole entry): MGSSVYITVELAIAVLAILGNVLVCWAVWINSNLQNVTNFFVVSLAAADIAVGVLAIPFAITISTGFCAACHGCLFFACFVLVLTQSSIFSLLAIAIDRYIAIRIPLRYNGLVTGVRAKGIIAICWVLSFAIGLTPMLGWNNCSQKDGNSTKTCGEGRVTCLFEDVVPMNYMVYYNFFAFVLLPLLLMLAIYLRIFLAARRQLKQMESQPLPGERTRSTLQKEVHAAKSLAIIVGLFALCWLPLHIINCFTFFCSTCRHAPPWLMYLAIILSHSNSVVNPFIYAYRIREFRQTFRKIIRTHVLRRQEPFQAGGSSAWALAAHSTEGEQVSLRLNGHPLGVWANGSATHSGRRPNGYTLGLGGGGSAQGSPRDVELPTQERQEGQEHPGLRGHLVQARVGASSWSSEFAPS

For the compound `CCCCn1c(=O)[nH]c2[nH]c(-c3ccc(OCC(=O)Nc4ccc(CC(=O)O)cc4)cc3)nc2c1=O`, the Ki (usually a measure of affinity in units of concentration, obtained from inhibition or displacement) on Adenosine receptor A2b [1] was 5.3 nM; on Adenosine receptor A2a [2] it was 479 nM; on Adenosine receptor A1 [3] it was 41 nM; on Adenosine receptor A3 it was 676 nM.
Regarding `CCCn1c(=O)c2nc(C3CC(C)(C)N([O])C(C)(C)C3)[nH]c2n(CCC)c1=O`, the inhibition constant (Ki) on Adenosine receptor A2a [2] was 6750 nM; on Adenosine receptor A2b [4], more than 10000 nM; on Adenosine receptor A1 [3], 160 nM; on Adenosine receptor A3 it was approximately 10000 nM.
In the case of `CCCn1c(=O)c2[nH]c(C3CCCC3)nc2n(Cc2ccccc2)c1=O`, the inhibitory constant (Ki) at Adenosine receptor A2a [5] worked out at 511 nM; on Adenosine receptor A1 [6] it was 8.7 nM; on Adenosine receptor A3, 54.6 nM.
For `CCCn1c(=O)c2nc(C3=CC(C)(C)N([O])C3(C)C)[nH]c2n(CCC)c1=O`, the inhibition constant (Ki) at Adenosine receptor A2a [2] was 3800 nM; at Adenosine receptor A2b [4], 3100 nM; at Adenosine receptor A1 [3], 8.23 nM; at Adenosine receptor A3, approximately 10000 nM. For the same compound, the inhibition (in general, the relative decrease from the control value, in per cent) in test [7] is 47%.
Regarding `CCCn1c(=O)c2nc(C3CCCC3)[nH]c2n(CC2=CC(C)(C)N([O])C2(C)C)c1=O`, the inhibition constant (Ki) on Adenosine receptor A2a [2] was 8780 nM; at Adenosine receptor A2b [4], more than 1000 nM; on Adenosine receptor A1 [3], 5.47 nM; on Adenosine receptor A3, 1700 nM. For the same compound, the inhibition in test [8] is 23%.
